Bioassay records (PubChem)
TMEM16A inh: mouse TMEM16A channel inhibition, primary screen. Q8BHY3. HEK293 TMEM16A/YFP iodide influx fluorescence, ionomycin. normalized B-score (activity score, 25-100; higher = stronger inhibition) at 10 µM. 310,000 compounds, 1.2% hits;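 active means ratio plate-corrected score three or more library SD toward inhibition, starting fluorescence score within five deviations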;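 further: score derived from kinetic fluorescence span divided by baseline fluorescence per well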
TMEM16A act: activates or potentiates the mouse TMEM16A chloride channel; Q8BHY3; HEK293 TMEM16A/YFP-H148Q/I152L, iodide quench fluorescence; active compounds read low; B-score at 10 µM; 340,000 compounds, 0.3% hits;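 active means fluorescence-ratio B-score plate-corrected deviation score at least 3 library SD below zero, with starting fluorescence score within 5 deviations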;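 further: channel opened by trigger with iodide after compound preincubation; score built on the fluorescence ratio of max minus min over baseline; more negative score means more quench and so TMEM16A activation or potentiation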
DAGLB inh: blocks human DAGLB lipase activity | 340,000 compounds, 0.059% hits | Q8NCG7 | inhibition, % at 5.17 µM | HEK293T DAGLB membrane lysate, EnzChek fluorogenic substrate | AID 504411; in the data active means inhibition above about 34%;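 further: 0% = enzyme with vehicle and 100% = wells lacking enzyme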
Target sequence (Q8NCG7 whole entry, looked up): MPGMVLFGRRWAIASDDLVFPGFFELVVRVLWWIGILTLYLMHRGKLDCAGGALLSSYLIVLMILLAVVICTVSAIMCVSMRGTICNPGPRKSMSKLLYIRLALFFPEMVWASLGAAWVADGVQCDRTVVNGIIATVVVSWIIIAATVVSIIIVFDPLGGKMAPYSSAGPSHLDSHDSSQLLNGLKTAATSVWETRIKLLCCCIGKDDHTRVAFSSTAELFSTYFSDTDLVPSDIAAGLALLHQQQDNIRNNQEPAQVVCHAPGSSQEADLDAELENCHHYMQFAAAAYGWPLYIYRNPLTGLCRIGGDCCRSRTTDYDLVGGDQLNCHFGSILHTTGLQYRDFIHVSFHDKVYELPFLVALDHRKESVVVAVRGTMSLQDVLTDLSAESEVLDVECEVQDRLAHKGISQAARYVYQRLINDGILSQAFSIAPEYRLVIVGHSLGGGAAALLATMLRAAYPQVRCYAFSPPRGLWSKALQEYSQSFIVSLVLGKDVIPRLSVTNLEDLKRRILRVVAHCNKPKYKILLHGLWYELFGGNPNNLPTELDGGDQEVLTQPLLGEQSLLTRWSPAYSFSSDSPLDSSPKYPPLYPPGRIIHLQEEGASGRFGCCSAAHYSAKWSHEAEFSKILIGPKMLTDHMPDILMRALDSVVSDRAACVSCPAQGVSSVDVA
MT1-MMP act inh: inhibitors of human MT1-MMP activation; P50281; HT1080 RFP-PRO-GFP cells, GFP/RFP ratio fluorescence, overnight; percent of plate control window, DMSO zero; GFP/RFP ratio change, % at 20 µM; 360,000 compounds, 0.061% hits;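 active means GFP/RFP ratio change of at least 30% with cell ATP level not reduced by more than half and red fluorescence within 50% of control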
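Read-out: GFP/RFP fluorescence ratio; Test system: RFP-PRO-GFP reporter HT1080 cells; Compound dosing: single-point 20 µM compound, 1% DMSO; Times: overnight compound exposure at 37 °C.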
TMEM16A reconf: TMEM16A (mouse) chloride channel inhibition, re-confirmation | shares compounds with TMEM16A inh | HEK293 TMEM16A/YFP-H148Q, iodide quench fluorescence; ionomycin added to raise cell calcium | inhibition, % at 10 µM | 2,300 compounds, 39% hits | AID 652189;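 active means mean duplicate percent inhibition, scaled so buffer wells are 0 and the reference blocker 100, over three buffer SD above buffer mean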
TMEM16A Ca cntr: counter-screen for TMEM16A inhibitors: effect on calcium mobilization; 2,300 compounds, 2% hits; shares compounds with TMEM16A inh; calcium response (% of ionomycin), % at 10 µM; AID 652231; TMEM16A/YFP HEK293, Fluo4 calcium mobilization;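 active means duplicate-averaged calcium signal over 20% of the ionomycin maximum, relative to buffer baseline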;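 further: each well's signal is peak minus trough fluorescence divided by its pre-addition baseline; 0% = buffer wells and 100% = ionomycin wells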
YFP-HEK293 quench: parental YFP-HEK293 iodide quench counter-screen activity | 2,300 tested, under 10 active | AID 652233 | YFP ratio F(max-min)/F0 at 10 µM | ionomycin | shares compounds with TMEM16A inh;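 active means yellow fluorescent protein signal ratio exceeding the buffer control mean by over 5 SD of those controls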;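 further: ratio is mean of duplicate wells from kinetic YFP trace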
ClC-1 inh: selectivity of TMEM16A inhibitors: inhibition of rat ClC-1 chloride channel. ratio percent, % at 10 µM. 2,300 tested, under 10 active. CHO ClC-1-YFP, iodide influx fluorescence quench; iodide control reads 0, buffer control 100. shares compounds with TMEM16A inh;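 active means duplicate-mean ratio percent above the mean of iodide-only control wells, which defines zero, plus 5 of their SD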;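 further: higher percent means stronger block of ClC-1 iodide influx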
MT1-MMP act val: blocks activation of human MT1-MMP in validation testing | AID 652235 | 200 compounds, 10% hits | inhibition, % at 20 µM | shares compounds with MT1-MMP act inh | HT1080 RFP-PRO-GFP cells, GFP and RFP fluorescence ratio, overnight;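 active means inhibition of at least 50% in the primary cell screen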
Active calls of the source: *. Most compounds without a hit are left out; they make up all but 1.3% or so of the library.

Screening COc1ccc(OC)c(CC(=O)O)c1 returned TMEM16A inh 25*, TMEM16A act -4.87*, DAGLB inh 2.8, MT1-MMP act inh -1.9, TMEM16A reconf inactive, TMEM16A Ca cntr inactive, YFP-HEK293 quench -1.03 and ClC-1 inh 6.0.
For C[C@H](NC(=O)N1C[C@H]2C[C@@H](C1)c1cccc(=O)n1C2)C(=O)Nc1ccccc1F the results were TMEM16A inh inactive, TMEM16A act inactive, DAGLB inh -0.6 and MT1-MMP act inh 7.2.
For CC(C#N)CCC#N (stereo not given) the results were TMEM16A act inactive, DAGLB inh -1.3 and MT1-MMP act inh 0.7.
Screening CCc1sc(C(=O)N2CCC3(CC2)OCCO3)cc1Br returned TMEM16A inh 100*, TMEM16A act inactive, DAGLB inh -9.5, MT1-MMP act inh 2.0, TMEM16A reconf inactive, TMEM16A Ca cntr inactive, YFP-HEK293 quench -1.02 and ClC-1 inh -9.0.
`Cc1cc(OC(=O)c2cccs2)c2c3c(c(=O)oc2c1)CCCC3` gave TMEM16A inh inactive, TMEM16A act inactive, DAGLB inh -4.0 and MT1-MMP act inh 3.7.
Screening C/C(=N\Nc1ccccc1)c1c(O)n(C)c(=O)n(C)c1=O returned TMEM16A inh inactive, TMEM16A act inactive, DAGLB inh -1.4 and MT1-MMP act inh -3.7.
`COC(=O)C1=C(c2ccc(Cl)c(C(F)(F)F)c2)C[C@@H]2CC[C@H]1N2C(=O)NC1CCCCC1` gave TMEM16A act inactive, DAGLB inh -7.1 and MT1-MMP act inh -3.7.
For CNc1ccc2nc3ccccc3[n+](C)c2c1 the results were TMEM16A inh inactive, TMEM16A act -5.03*, DAGLB inh 3.8, MT1-MMP act inh 67.3* and MT1-MMP act val 49.2.
CN1C(=O)C(=Cc2ccc(Sc3ccccc3)o2)C(=O)N(C)C1=O was read as TMEM16A inh inactive, TMEM16A act inactive, DAGLB inh 7.3, MT1-MMP act inh 32.7* and MT1-MMP act val 3.3.
Screening CC(C)CNC(=O)c1c(N)n(Cc2ccco2)c2nc3ccccc3nc12 returned TMEM16A inh inactive, TMEM16A act inactive, DAGLB inh 8.3, MT1-MMP act inh -97.7, TMEM16A reconf 18.0%*, TMEM16A Ca cntr inactive, YFP-HEK293 quench -1.04 and ClC-1 inh -7.5.
`O=C(c1cc2c(s1)CCCCCC2)N1CCC2(CC1)OCCO2` gave TMEM16A inh inactive, TMEM16A act inactive, DAGLB inh -6.0 and MT1-MMP act inh -1.3.
For CCCCCCC(C)(C)c1ccc([C@@H]2C[C@H](O)CC[C@H]2CCCO)c(O)c1 the results were TMEM16A inh 100*, TMEM16A act inactive, DAGLB inh -1.4, MT1-MMP act inh -2.7, TMEM16A reconf inactive, TMEM16A Ca cntr inactive, YFP-HEK293 quench -1.09 and ClC-1 inh -6.5.
CN1C[C@H](CO)C[C@@H]2c3cccc4[nH]cc(c34)C[C@H]21 was read as TMEM16A inh inactive, TMEM16A act inactive, DAGLB inh -2.5 and MT1-MMP act inh -2.3.
`CCN(CC)C(=O)N[C@H]1C[C@@H]2c3cccc4[nH]cc(c34)C[C@H]2N(C)C1` gave TMEM16A inh inactive, TMEM16A act inactive, DAGLB inh 2.2, MT1-MMP act inh -5.7, TMEM16A reconf inactive, TMEM16A Ca cntr inactive, YFP-HEK293 quench -0.997 and ClC-1 inh -3.0.
Screening COc1cc2c(cc1OC)-c1c(OC)c(OC)cc3c1[C@H](C2)N(C)CC3 returned TMEM16A inh inactive, TMEM16A act inactive, DAGLB inh 4.2, MT1-MMP act inh 50.4* and MT1-MMP act val 5.3.
`C[n+]1c2ccccc2nc2ccc(NCCO)cc21` gave TMEM16A inh inactive, TMEM16A act inactive, DAGLB inh 1.0, MT1-MMP act inh 55.1* and MT1-MMP act val 37.6.
Cc1cc(OC(=O)c2ccco2)c2c3c(c(=O)oc2c1)CCCC3 was read as TMEM16A inh 100*, TMEM16A act inactive, DAGLB inh -4.4, MT1-MMP act inh -5.3, TMEM16A reconf inactive, TMEM16A Ca cntr inactive, YFP-HEK293 quench -1.04 and ClC-1 inh -9.5.
`CN1C(=O)C(=Cc2ccc(Sc3ccccc3)o2)C(=O)N(C)C1=S` gave TMEM16A inh inactive, TMEM16A act inactive, DAGLB inh 4.9 and MT1-MMP act inh 36.2.
Screening C=C[C@@]12CN(C)[C@H]3[C@H]1[C@@]1(C(=O)Nc4ccccc41)C1CC2[C@@H]3CO1 returned TMEM16A inh inactive, TMEM16A act inactive, DAGLB inh 3.4 and MT1-MMP act inh -1.7.
For COc1ccc(-n2c(-c3ccccc3Br)nc3ccccc3c2=O)cc1 the results were TMEM16A inh inactive, TMEM16A act inactive, DAGLB inh -3.7 and MT1-MMP act inh -5.7.
CCCCCn1c(=O)c(C(=O)NC(C)c2ccccc2)c(O)c2ccccc21 (stereo not given) was read as TMEM16A inh inactive, TMEM16A act inactive, DAGLB inh -5.8 and MT1-MMP act inh 2.1.
Screening C[N+]1=C(/C=C/Nc2ccccc2)C(C)(C)c2ccccc21 returned TMEM16A inh inactive, TMEM16A act inactive, DAGLB inh 0.6, MT1-MMP act inh 37.8* and MT1-MMP act val 26.3.
For CCC(C)N1C(=O)/C(=C\c2ccc(N3CCCCCC3)cc2)C(=O)NC1=S (stereo not given) the results were TMEM16A inh inactive, TMEM16A act inactive, DAGLB inh 7.4, MT1-MMP act inh 33.5* and MT1-MMP act val 3.1.
Screening OCCNc1c2c(nc3ccccc13)CCCC2 returned TMEM16A inh inactive, TMEM16A act inactive, DAGLB inh 0.3 and MT1-MMP act inh -6.5.
